Structures can show the parent of a compound that is named as a salt. Blank lines part the entries; values can stand above or below the molecule they belong to. Calls of active or inactive are those of the source. The calls are words filed in the database; no cut-off is given here.
Columns and labels:
[1] = Cytotoxicity against human BCG823 cells by MTT assay; assay type: functional, cell-based
Method in brief: (§1)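 MTT assay in human tumour lines. IC50 is the compound concentration giving a 50% drop in optical density relative to untreated cells. Values are means of three independent determinations.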

[2] = system: MCF7; assay: Cytotoxicity against human MCF7 cells by MTT assay; assay type: functional, cell-based; method in brief: as §1
[3] = system: OS-RC-2; assay: Cytotoxicity against human OS-RC2 cells by MTT assay; assay type: functional, cell-based; method in brief: as §1
[4] = system: Calf thymus DNA; assay: Binding affinity to calf thymus DNA assessed as fluorescence quenching at 10 uM by spectrofluorimeter analysis; assay type: nucleic-acid assay; settings: Bos taurus
Method in brief: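 Compound held fixed at […] in PE buffer (1 mM Na₂HPO₄, 0.1 mM EDTA, pH 7.4), titrated with CT-DNA. Fluorescence quenching recorded on a spectrofluorometer, excitation 372 nm.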

[5] = system: Calf thymus DNA; assay: Binding affinity to calf thymus DNA at pH 7.4 by UV-vis spectroscopy; assay type: nucleic-acid assay; settings: Bos taurus
Method in brief: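 UV absorption spectra recorded in PE buffer (1 mM Na₂HPO₄, 0.1 mM EDTA, pH 7.4) with CT-DNA increasing from 0.0 to 0.2 mM. Quartz cells with 10 mm path, room temperature.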

[6] = system: A-375; assay: Cytotoxicity against human A375 cells by MTT assay; assay type: functional, cell-based; method in brief: as §1
[7] = system: 769-P; assay: Cytotoxicity against human 769-P cells by MTT assay; assay type: functional, cell-based; method in brief: as §1
[8] = system: HepG2; assay: Cytotoxicity against human HepG2 cells by MTT assay; assay type: functional, cell-based; method in brief: as §1
[9] = system: 786-0; assay: Cytotoxicity against human 786-0 cells by MTT assay; assay type: functional, cell-based; method in brief: as §1
[10] = system: KB; assay: Cytotoxicity against human KB cells by MTT assay; assay type: functional, cell-based; method in brief: as §1
[11] = system: Calf thymus DNA; assay: Binding affinity to calf thymus DNA assessed as change in melting temperature at drug/DNA ratio 0.2 at pH 7.4; assay type: nucleic-acid assay; settings: Bos taurus
Method in brief: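 Thermal denaturation of calf thymus DNA in PE buffer (1 mM Na₂HPO₄, 0.1 mM EDTA, pH 7.4), drug/DNA ratio 0.2; ΔTm taken as Tm of drug–DNA complex minus Tm of DNA alone.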

[12] = system: HT-29; assay: Cytotoxicity against human HT-29 cells by MTT assay; assay type: functional, cell-based; method in brief: as §1
[13] = system: CWR22R; assay: Cytotoxicity against human 22Rv1 cells by MTT assay; assay type: functional, cell-based; method in brief: as §1

Activity [4]: Active | Activity [5]: Active | ΔTm [11]: 12.6 °C
SMILES: CCN(CC)CCCNCc1cc2c(cn1)[nH]c1ccccc12
IC50 [1]: > 100 µM | IC50 [2]: > 100 µM | IC50 [3]: 67.4 µM | IC50 [6]: > 100 µM | IC50 [7]: 75.3 µM | IC50 [8]: 93.7 µM | IC50 [9]: > 100 µM | IC50 [10]: > 100 µM | IC50 [12]: > 100 µM | IC50 [13]: > 100 µM

SMILES: CCN(CC)CCCCNCc1cc2c3ccccc3n(Cc3ccc(F)cc3)c2cn1
IC50 [1]: 9.4 µM | IC50 [2]: 20.2 µM | IC50 [3]: 31.7 µM | IC50 [6]: 6.5 µM | IC50 [7]: 2.9 µM | IC50 [8]: 2.5 µM | IC50 [9]: 5.8 µM | IC50 [10]: 6.5 µM | IC50 [12]: 10.1 µM | IC50 [13]: 9.6 µM

SMILES: CCN(CC)CCNCc1cc2c3ccccc3n(C)c2cn1
IC50 [1]: 75.7 µM | IC50 [2]: > 100 µM | IC50 [3]: > 100 µM | IC50 [6]: > 100 µM | IC50 [7]: > 100 µM | IC50 [8]: > 100 µM | IC50 [9]: > 100 µM | IC50 [10]: > 100 µM | IC50 [12]: 41.1 µM | IC50 [13]: > 100 µM

SMILES: CCN(CC)CCCCNCc1cc2c3ccccc3n(Cc3cccc(Cl)c3)c2cn1
IC50 [1]: 9.8 µM | IC50 [2]: 19.8 µM | IC50 [3]: 6.7 µM | IC50 [6]: 12.6 µM | IC50 [7]: 8.2 µM | IC50 [8]: 10.8 µM | IC50 [9]: 19.4 µM | IC50 [10]: 4.2 µM | IC50 [12]: 12.2 µM | IC50 [13]: 8.6 µM

ΔTm [11]: 15.6 °C
SMILES: CCN(CC)CCCNCc1cc2c3ccccc3n(Cc3ccccc3)c2cn1
IC50 [1]: 2.8 µM | IC50 [2]: 32.5 µM | IC50 [3]: 14.5 µM | IC50 [6]: 17.5 µM | IC50 [7]: 1.5 µM | IC50 [8]: 4.4 µM | IC50 [9]: 6.4 µM | IC50 [10]: 4.9 µM | IC50 [12]: 3.7 µM | IC50 [13]: 7.3 µM

SMILES: CCN(CC)CCNCc1cc2c3ccccc3n(CCCc3ccccc3)c2cn1
IC50 [1]: 14.2 µM | IC50 [2]: 27.7 µM | IC50 [3]: 43.9 µM | IC50 [6]: 5.9 µM | IC50 [7]: 7.3 µM | IC50 [8]: 7.2 µM | IC50 [9]: 11.2 µM | IC50 [10]: 9.7 µM | IC50 [12]: 4.2 µM | IC50 [13]: 8.2 µM

SMILES: COc1cccc2c1C(=O)c1c(O)c3c(c(O)c1C2=O)C[C@@](O)(C(=O)CO)C[C@@H]3O[C@H]1C[C@H](N)[C@H](O)[C@H](C)O1 [DOXORUBICIN HYDROCHLORIDE]
IC50 [1]: < 1 µM | IC50 [3]: < 1 µM | IC50 [6]: 17.2 µM | IC50 [7]: 11.5 µM | IC50 [8]: 1 µM | IC50 [9]: 3.1 µM | IC50 [10]: 0.6 µM | IC50 [12]: 4.2 µM | IC50 [13]: < 1 µM

Activity [4]: Active | Activity [5]: Active | ΔTm [11]: 18.8 °C
SMILES: CCN(CC)CCCNCc1cc2c3ccccc3n(CCCc3ccccc3)c2cn1
IC50 [1]: 7.4 µM | IC50 [2]: 13.8 µM | IC50 [3]: 13.1 µM | IC50 [6]: 8.9 µM | IC50 [7]: 5.1 µM | IC50 [8]: 3.8 µM | IC50 [9]: 8.3 µM | IC50 [10]: 4.8 µM | IC50 [12]: 2.6 µM | IC50 [13]: 7.7 µM

SMILES: CCN(CC)CCNCc1cc2c3ccccc3n(Cc3cccc(Cl)c3)c2cn1
IC50 [1]: 37.9 µM | IC50 [2]: 42.2 µM | IC50 [3]: 52.3 µM | IC50 [6]: 22.7 µM | IC50 [7]: 19.3 µM | IC50 [8]: 17.7 µM | IC50 [9]: 47.6 µM | IC50 [10]: 21.6 µM | IC50 [12]: 19.7 µM | IC50 [13]: 58.5 µM

SMILES: CCCCn1c2ccccc2c2cc(CNCCCCN(CC)CC)ncc21
IC50 [1]: 23.4 µM | IC50 [2]: 23.4 µM | IC50 [3]: 71.7 µM | IC50 [6]: 15.2 µM | IC50 [7]: 8 µM | IC50 [8]: 8 µM | IC50 [9]: 14.1 µM | IC50 [10]: 10.2 µM | IC50 [12]: 27.4 µM | IC50 [13]: 13.5 µM

From ChEMBL document CHEMBL1177786, “Synthesis of novel beta-carbolines with efficient DNA-binding capacity and potent cytotoxicity” (Bioorg Med Chem Lett, 2010)
